Test results: ChEMBL document CHEMBL4184173, “Synthesis and in vitro evaluations of 6-(hetero)-aryl-imidazo[1,2-b]pyridazine-3-sulfonamide's as an inhibitor of TNF-α production” (Bioorg Med Chem Lett, 2018)
pIC50: −log10 of the molar value.

Each compound was assayed on L929 (assay: Cytoprotective against human TNF-alpha-induced cell death in mouse L929 cells by MTT assay).
Format: functional, cell-based
`O=C1/C(=N/Nc2ccc(Cl)c([N+](=O)[O-])c2)C(c2ccccc2)NN1c1nc(-c2ccccc2)cs1` (centres undefined) showed a pIC50 of 5.05.

What follows are compounds tested on PBMC (assay: Cytotoxicity against human PBMC by MTS assay).
Format: cell-based
In short: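 Cells from the LPS-stimulated hPBMC assay were given MTS-[…] reagent and incubated 5-6 h until absorbance reached 0.5. Read at 490 nm. Percent cytotoxicity was calculated from mean absorbance relative to the 0.5% DMSO vehicle control.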
With `CS(=O)(=O)c1ccc(-c2ccc3ncc(S(=O)(=O)N4CCC(C#N)(c5ccccc5)CC4)n3n2)cc1` the pIC50 was under 4.52. `N#CC1(c2ccccc2)CCN(S(=O)(=O)c2cnc3ccc(Cl)nn23)CC1` gave a pIC50 of under 4.52. Work on `O=S(=O)(c1cnc2ccc(-c3cncc(F)c3)nn12)N1CCN(c2ccccn2)CC1` yielded a pIC50 of under 4.52. `CS(=O)(=O)c1ccc(-c2ccc3ncc(S(=O)(=O)NCC4CCCO4)n3n2)cc1` (centres undefined) was tested, and the pIC50 was under 4.52. With `O=S(=O)(NCC1CCCO1)c1cnc2ccc(-c3cncc(C(F)(F)F)c3)nn12` (centres undefined) the pIC50 was under 4.52. Compound `COc1cccc(CNS(=O)(=O)c2cnc3ccc(-c4cncc(C(F)(F)F)c4)nn23)c1` has a pIC50 of under 4.52. `COc1cccc(CNS(=O)(=O)c2cnc3ccc(-c4ccc(OC)nc4)nn23)c1` gave a pIC50 of under 4.52. In the case of `O=S(=O)(c1cnc2ccc(-c3cccnc3)nn12)N1CCN(c2ccccn2)CC1`, the pIC50 was under 4.52. With `O=S(=O)(NCC1CCCO1)c1cnc2ccc(-c3cccnc3)nn12` (centres undefined) the pIC50 was under 4.52. With `N#CC1(c2ccccc2)CCN(S(=O)(=O)c2cnc3ccc(-c4cncc(F)c4)nn23)CC1` the pIC50 was under 4.52. Work on `O=S(=O)(NCC1CCCO1)c1cnc2ccc(-c3cncc(F)c3)nn12` (centres undefined) yielded a pIC50 of under 4.52. `NS(=O)(=O)c1cnc2ccc(Cl)nn12` was tested, and the pIC50 was under 4.52. `N#CC1(c2ccccc2)CCN(S(=O)(=O)c2cnc3ccc(-c4cccnc4)nn23)CC1` showed a pIC50 of under 4.52. Compound `O=S(=O)(c1cnc2ccc(Cl)nn12)N1CCN(c2ccccc2)CC1` has a pIC50 of under 4.52. `O=S(=O)(c1cnc2ccc(Cl)nn12)N1CCN(Cc2ccccc2)CC1` showed a pIC50 of under 4.52. Compound `COc1cccc(CNS(=O)(=O)c2cnc3ccc(-c4ccc(S(C)(=O)=O)cc4)nn23)c1` has a pIC50 of under 4.52. With `CCN1CCN(S(=O)(=O)c2cnc3ccc(-c4ccc(OC)cc4)nn23)CC1` the pIC50 was under 4.52. With `CCN1CCN(S(=O)(=O)c2cnc3ccc(-c4ccc(OC)nc4)nn23)CC1` the pIC50 was under 4.52. Compound `O=S(=O)(c1cnc2ccc(-c3cncc(C(F)(F)F)c3)nn12)N1CCN(c2ccccn2)CC1` has a pIC50 of under 4.52. `COc1ccc(-c2ccc3ncc(S(=O)(=O)NCC4CCCO4)n3n2)cc1` (centres undefined) gave a pIC50 of under 4.52. `COc1ccc(-c2ccc3ncc(S(=O)(=O)NCC4CCCO4)n3n2)cn1` (centres undefined) gave a pIC50 of under 4.52. `N#CC1(c2ccccc2)CCN(S(=O)(=O)c2cnc3ccc(-c4cncc(C(F)(F)F)c4)nn23)CC1` was tested, and the pIC50 was under 4.52. `Nc1ncc(-c2ccc3ncc(S(=O)(=O)N4CCN(c5ccccn5)CC4)n3n2)cc1C(F)(F)F` showed a pIC50 of under 4.52. Work on `CCN1CCN(S(=O)(=O)c2cnc3ccc(-c4cncc(F)c4)nn23)CC1` yielded a pIC50 of under 4.52. `COc1cccc(CNS(=O)(=O)c2cnc3ccc(-c4cncc(F)c4)nn23)c1` was tested, and the pIC50 was under 4.52. In the case of `O=S(=O)(c1cnc2ccc(Cl)nn12)N1CCN(c2ccccn2)CC1`, the pIC50 was under 4.52. Work on `O=S(=O)(NCC1CCCO1)c1cnc2ccc(Cl)nn12` (centres undefined) yielded a pIC50 of under 4.52. `O=S(=O)(c1cnc2ccc(-c3cccnc3)nn12)N1CCN(Cc2ccccc2)CC1` gave a pIC50 of under 4.52. In the case of `CCN1CCN(S(=O)(=O)c2cnc3ccc(-c4ccc(S(C)(=O)=O)cc4)nn23)CC1`, the pIC50 was under 4.52. Work on `CCN1CCN(S(=O)(=O)c2cnc3ccc(-c4cncc(C(F)(F)F)c4)nn23)CC1` yielded a pIC50 of under 4.52. `COc1ccc(-c2ccc3ncc(S(=O)(=O)N4CCN(c5ccccn5)CC4)n3n2)cn1` gave a pIC50 of under 4.52. In the case of `COc1cccc(CNS(=O)(=O)c2cnc3ccc(-c4cccnc4)nn23)c1`, the pIC50 was under 4.52. Work on `COc1ccc(-c2ccc3ncc(S(=O)(=O)N4CCC(C#N)(c5ccccc5)CC4)n3n2)cc1OC` yielded a pIC50 of under 4.52. For `COc1cccc(CNS(=O)(=O)c2cnc3ccc(-c4cnc(N)c(C(F)(F)F)c4)nn23)c1`, the pIC50 was under 4.52. `CS(=O)(=O)c1ccc(-c2ccc3ncc(S(=O)(=O)N4CCN(Cc5ccccc5)CC4)n3n2)cc1` showed a pIC50 of under 4.52. With `CS(=O)(=O)c1ccc(-c2ccc3ncc(S(=O)(=O)N4CCN(c5ccccn5)CC4)n3n2)cc1` the pIC50 was under 4.52. `Nc1ncc(-c2ccc3ncc(S(N)(=O)=O)n3n2)cc1C(F)(F)F` showed a pIC50 of under 4.52. With `CCN1CCN(S(=O)(=O)c2cnc3ccc(-c4cccnc4)nn23)CC1` the pIC50 was under 4.52. With `CCN1CCN(S(=O)(=O)c2cnc3ccc(Cl)nn23)CC1` the pIC50 was under 4.52. Compound `O=S(=O)(c1cnc2ccc(-c3cncc(F)c3)nn12)N1CCN(Cc2ccccc2)CC1` has a pIC50 of under 4.52. `COc1cccc(CNS(=O)(=O)c2cnc3ccc(Cl)nn23)c1` gave a pIC50 of under 4.52. `COc1ccc(C2CNC(=O)C2)cc1OC1CCCC1` (centres undefined) [ROLIPRAM] was tested, and the pIC50 was under 4.52.

The compounds below were run against T1, Tumor necrosis factor (Mus musculus, UniProt P06804) (assay: Inhibition of mouse recombinant TNF-alpha binding to antibody preincubated for 30 mins followed by antibody addition measured after 2 hrs by ELISA).
T1 sequence (P06804 whole entry): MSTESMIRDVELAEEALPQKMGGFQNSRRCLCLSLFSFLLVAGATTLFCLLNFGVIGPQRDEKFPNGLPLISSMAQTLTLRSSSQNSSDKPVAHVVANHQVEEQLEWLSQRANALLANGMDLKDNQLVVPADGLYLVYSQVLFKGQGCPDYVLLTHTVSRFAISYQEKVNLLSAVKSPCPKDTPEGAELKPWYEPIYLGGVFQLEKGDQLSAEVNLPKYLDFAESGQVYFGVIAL
With `CCCCn1cnc(CC(c2c(O)c3ccccc3oc2=O)c2c(O)c3ccccc3oc2=O)c1Cl` the pIC50 was 4.78.
